Data set [1] can be described thus: Acute toxicity in BALB/c mouse assessed as mouse survival at 100 to 200 ug, sc measured after 5 days. It is filed as organism-based. Conditions: in vivo. In short, it runs like this: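 Female BALB/c mice, 10 weeks old, 5 per group, given a single subcutaneous injection in the neck of adjuvant in 0.1 mL PBS at doses from 100 to 5000 μg, with untreated controls. Survival was counted 5 days after injection. Surviving mice were checked through day 7 for fur condition, behaviour, lethargy and lesion formation.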

In data set [2] the test system is Mus musculus. Put plainly: Immuno-adjuvant activity in OVA-immunized BALB/c mouse assessed as potentiation of antibody response to OVA by measuring increase in serum anti-OVA IgG2a activity at 100 ug, sc administered immediately and on day 14, 28 and measured at week 4 to 6 by ELISA. It is filed as functional, organism-based. The procedure, abridged: (§1)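 Female BALB/c mice (8–10 weeks, six per group) got sc OVA (20 μg) plus adjuvant (100 μg) on days 0, 14 and 28. Tail-vein serum was taken before each dose and 2 weeks after the last. ELISA plates were coated with OVA (0.1 μg/mL) in borate-buffered saline, pH 8.2. Serial 2-fold serum dilutions were run in duplicate, detected with HRP anti-mouse IgG/IgG1/IgG2a and o-phenylenediamine, and read at 490 nm.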
In general terms: An ELISA detects its analyte on a solid surface through an enzyme-linked reagent.

Data set [3] has as its system Mus musculus. Put plainly: Immuno-adjuvant activity in recombinant Porphyromonas gingivalis HagB-immunized BALB/c mouse assessed as potentiation of antibody response to rHagB by measuring increase in serum anti-rHagB IgG2a activity at 100 ug, sc administered immediately and on day 14, 28 and measured at week 2 to 4 by ELISA. It is filed as functional, organism-based.

Data set [4] relates to Mus musculus. The data set can be described thus: Immuno-adjuvant activity in recombinant Porphyromonas gingivalis HagB-immunized BALB/c mouse assessed as potentiation of antibody response to rHagB by measuring increase in serum anti-rHagB IgG activity at 100 ug, sc administered immediately and on day 14, 28 and measured at week 2 to 4 by ELISA. It is filed as functional, organism-based.

Data set [5] has as its system Mus musculus. The data set can be described thus: Immuno-adjuvant activity in recombinant Porphyromonas gingivalis HagB-immunized BALB/c mouse assessed as potentiation of antibody response to rHagB by measuring increase in serum anti-rHagB IgG1 activity at 100 ug, sc administered immediately and on day 14, 28 and measured at week 2 to 4 by ELISA. It is filed as functional, organism-based.

Data set [6] relates to Mus musculus. The data set can be described thus: Immuno-adjuvant activity in OVA-immunized BALB/c mouse assessed as potentiation of antibody response to OVA by measuring increase in serum anti-OVA IgG1 activity at 100 ug, sc administered immediately and on day 14, 28 and measured at week 6 by ELISA. It is filed as functional, organism-based. In short, it runs like this:
as §1

Data set [7] has as its system Mus musculus. The data set can be described thus: Immuno-adjuvant activity in OVA-immunized BALB/c mouse assessed as potentiation of antibody response to OVA by measuring increase in serum anti-OVA IgG1 activity at 100 ug, sc administered immediately and on day 14, 28 and measured at week 2 to 4 by ELISA. It is filed as functional, organism-based. In short, it runs like this: as §1

For data set [8], the system named is Mus musculus. Put plainly: Immuno-adjuvant activity in recombinant Porphyromonas gingivalis HagB-immunized BALB/c mouse assessed as potentiation of antibody response to rHagB by measuring serum anti-rHagB IgG2a activity at 100 ug, sc administered immediately and on day 14, 28 and measured at week 6 by ELISA. It is filed as functional, organism-based.
Data set [9] has as its system Mus musculus. Put plainly: Immuno-adjuvant activity in OVA-immunized BALB/c mouse assessed as potentiation of antibody response to OVA by measuring ratio of serum anti-OVA IgG2a to serum anti-OVA IG1 level at 100 ug, sc administered immediately and on day 14, 28 and measured at week 6 by ELISA. It is filed as functional.
For data set [10], the system named is Mus musculus. The data set can be described thus: Immuno-adjuvant activity in OVA-immunized BALB/c mouse assessed as potentiation of antibody response to OVA by measuring increase in serum anti-OVA IgG activity at 100 ug, sc administered immediately and on day 14, 28 and measured at week 4 to 6 by ELISA. It is filed as functional, organism-based. In short, it runs like this: as §1

Data set [11] can be described thus: Toxicity in OVA-immunized BALB/c mouse assessed as changes in body weight at 100 ug, sc administered immediately and on day 14, 28 and measured at week 6. It is filed as organism-based. Conditions: in vivo. The procedure, abridged:
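Female BALB/c mice (8–10 weeks, six per group) received sc OVA (20 μg) with adjuvant (100 μg) on days 0, 14 and 28. Body weight was recorded before each immunization and 2 weeks after the final one.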

The test system of data set [12] is Mus musculus. Put plainly: Immuno-adjuvant activity in recombinant Porphyromonas gingivalis HagB-immunized BALB/c mouse assessed as potentiation of antibody response to rHagB by measuring serum anti-rHagB IgG1 activity at 100 ug, sc administered immediately and on day 14, 28 and measured at week 6 by ELISA. It is filed as functional, organism-based.
Data set [13] deals with Mus musculus. The data set can be described thus: Immuno-adjuvant activity in recombinant Porphyromonas gingivalis HagB-immunized BALB/c mouse assessed as potentiation of antibody response to rHagB by measuring increase in serum anti-rHagB IgG activity at 100 ug, sc administered immediately and on day 14, 28 and measured at week 6 by ELISA. It is filed as functional, organism-based.

Data set [14] concerns Mus musculus. Put plainly: Immuno-adjuvant activity in OVA-immunized BALB/c mouse assessed as potentiation of antibody response to OVA by measuring serum anti-OVA IgG2a activity at 100 ug, sc administered immediately and on day 14, 28 and measured at week 2 by ELISA. It is filed as functional, organism-based. In short, it runs like this: as §1
Data set [15] concerns Mus musculus. The data set can be described thus: Immuno-adjuvant activity in OVA-immunized BALB/c mouse assessed as potentiation of antibody response to OVA by measuring serum anti-OVA IgG1 level at 100 ug, sc administered immediately and on day 14, 28 and measured at week 6 by ELISA (reference value: 113 +/- 37 ug/ml). It is filed as functional. In short, it runs like this:
as §1

Data set [16] deals with Mus musculus. Put plainly: Immuno-adjuvant activity in OVA-immunized BALB/c mouse assessed as potentiation of antibody response to OVA by measuring serum anti-OVA IgG2a level at 100 ug, sc administered immediately and on day 14, 28 and measured at week 6 by ELISA (reference value: 0.1 ug/ml). It is filed as functional. The procedure, abridged:
as §1

Data set [17] concerns Mus musculus. The data set can be described thus: Immuno-adjuvant activity in OVA-immunized BALB/c mouse assessed as potentiation of antibody response to OVA by measuring serum anti-OVA IgG activity at 100 ug, sc administered immediately and on day 14, 28 and measured at week 6 by ELISA. It is filed as functional, organism-based. In short, it runs like this: as §1
The subject of data set [18] is Mus musculus. Put plainly: Immuno-adjuvant activity in OVA-immunized BALB/c mouse assessed as potentiation of antibody response to OVA by measuring increase in serum anti-OVA IgG activity at 100 ug, sc administered immediately and on day 14, 28 and measured at week 2 to 4 by ELISA. It is filed as functional, organism-based. The procedure, abridged: as §1
Data set [19] concerns Mus musculus. Put plainly: Immuno-adjuvant activity in OVA-immunized BALB/c mouse assessed as potentiation of antibody response to OVA by measuring increase in serum anti-OVA IgG activity at 100 ug, sc administered immediately and on day 14, 28 and measured at week 2 to 6 by ELISA. It is filed as functional, organism-based. The procedure, abridged: as §1

The structures appear in SMILES notation. Active and inactive are the calls of the source. The calls are words filed in the database; no cut-off is given here.

Regarding `CC1(C)CC[C@]2(C(=O)O[C@@H]3O[C@H](CO)[C@@H](O)[C@H](O[C@@H]4O[C@H](CO)[C@@H](O)[C@H](O[C@@H]5O[C@H](CO)[C@@H](O)[C@H](O[C@@H]6O[C@H](CO)[C@@H](O)[C@H](O[C@@H]7O[C@H](CO)[C@@H](O)[C@H](O)[C@H]7O)[C@H]6O)[C@H]5O)[C@H]4O)[C@H]3O)[C@H](O)C[C@]3(C)C(=CC[C@@H]4[C@@]5(C)CC[C@H](O[C@@H]6O[C@H](CO)[C@@H](O)[C@H](O[C@@H]7O[C@H](CO)[C@@H](O)[C@H](O[C@@H]8O[C@H](CO)[C@@H](O)[C@H](O)[C@H]8O)[C@H]7O)[C@H]6O)[C@@](C)(C=O)[C@@H]5CC[C@]43C)[C@H]2C1`, the survival at 120 h in data set [1] stood at 0%.
For `CCCCCCCCCCCCNC(=O)[C@H]1O[C@@H](O[C@H]2CC[C@]3(C)[C@H]4CC=C5[C@H]6CC(C)(C)CC[C@]6(C(=O)O[C@@H]6O[C@H](C)[C@H](O)[C@H](O)[C@H]6O[C@@H]6O[C@@H](C)[C@H](O[C@@H]7OC[C@@H](O)[C@H](O)[C@H]7O)[C@@H](O[C@@H]7O[C@H](CO)[C@@H](O)[C@H](O[C@@H]8OC[C@@H](O)[C@H](O)[C@H]8O)[C@H]7O)[C@H]6O)[C@H](O)C[C@@]5(C)[C@]4(C)CC[C@H]3[C@]2(C)C=O)[C@H](O[C@@H]2O[C@H](CO)[C@H](O)[C@H](O)[C@H]2O)[C@@H](O[C@@H]2O[C@@H](C)[C@H](O)[C@@H](O)[C@H]2O)[C@@H]1O`, the result in the data set with Mus musculus [2], with Mus musculus [8], in the data set on Mus musculus [12], in the data set with Mus musculus [13] and with Mus musculus [14] was inactive. In addition, the result with Mus musculus [3], in the data set with Mus musculus [4], in the data set with Mus musculus [5], with Mus musculus [6], in the data set on Mus musculus [7] and in the data set with Mus musculus [10] was Active. Further, the Ratio in the data set with Mus musculus [9] is <0.001. Further, the Activity entry in data set [11] is “Non-Toxic”; in the data set on Mus musculus [15], 869 µg/mL; in the data set on Mus musculus [16], 1 µg/mL.
On to `C[C@@H]1O[C@@H](O[C@H]2[C@H](O)[C@@H](C(=O)O)O[C@@H](O[C@H]3CC[C@]4(C)[C@H]5CC=C6[C@H]7CC(C)(C)CC[C@]7(C(=O)O[C@@H]7O[C@H](C)[C@H](O)[C@H](O)[C@H]7O[C@@H]7O[C@@H](C)[C@H](O[C@@H]8OC[C@@H](O)[C@H](O)[C@H]8O)[C@@H](O[C@@H]8O[C@H](CO)[C@@H](O)[C@H](O[C@@H]9OC[C@@H](O)[C@H](O)[C@H]9O)[C@H]8O)[C@H]7O)[C@H](O)C[C@@]6(C)[C@]5(C)CC[C@H]4[C@]3(C)C=O)[C@@H]2O[C@@H]2O[C@H](CO)[C@H](O)[C@H](O)[C@H]2O)[C@H](O)[C@H](O)[C@H]1O`, for which the result in the data set with Mus musculus [2], with Mus musculus [17], in the data set with Mus musculus [12], in the data set on Mus musculus [13] and in the data set with Mus musculus [14] was inactive. The outcome with Mus musculus [4], in the data set on Mus musculus [5], with Mus musculus [7] and in the data set with Mus musculus [18] was Active. In addition, the Ratio with Mus musculus [9] is <0.001. Further, the Activity entry in data set [11] is “Non-Toxic”; with Mus musculus [15], 262 µg/mL; in the data set on Mus musculus [16], 0.1 µg/mL.
Regarding `C[C@@H]1O[C@@H](O[C@H]2[C@H](O)[C@@H](C(=O)O)O[C@@H](O[C@H]3CC[C@]4(C)[C@H]5CC=C6[C@H]7CC(C)(C)CC[C@]7(C(=O)O[C@@H]7O[C@H](C)[C@H](O)[C@H](O)[C@H]7O[C@@H]7O[C@@H](C)[C@H](O[C@@H]8OC[C@@H](O)[C@H](O)[C@H]8O)[C@@H](O[C@@H]8O[C@H](CO)[C@@H](O)[C@H](O[C@@H]9OC[C@@H](O)[C@H](O)[C@H]9O)[C@H]8O)[C@H]7O)CC[C@@]6(C)[C@]5(C)CC[C@H]4[C@]3(C)C=O)[C@@H]2O[C@@H]2O[C@H](CO)[C@H](O)[C@H](O)[C@H]2O)[C@H](O)[C@H](O)[C@H]1O`, the result in the data set with Mus musculus [2], in the data set on Mus musculus [19], in the data set with Mus musculus [12], with Mus musculus [13] and in the data set on Mus musculus [14] was inactive. The outcome in the data set with Mus musculus [4], with Mus musculus [5] and in the data set on Mus musculus [7] was Active. Also, the Ratio in the data set with Mus musculus [9] was <0.001. The values for the Activity result (in data set [11]; in the data set with Mus musculus [15]; in the data set on Mus musculus [16]) were “Non-Toxic”, 233 µg/mL and 0.2 µg/mL, respectively.
